Compounds with a hit are over-represented: about 3.9% of the library has one in this group of screens.
AHR activator – human AHR activation | P35869 | AHR-responsive luciferase reporter cells, luminescence | activation, % at 5 µM | actives 2.5% (n = 320,000); in the data active = activation above about 47%;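 also: 0% = vehicle wells and 100% = reference agonist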
SR-BI DiI-HDL act – SR-BI HDL lipid transfer activation | AID 504775 | CHO ldlA[mSR-BI] cells, DiI-HDL uptake fluorescence, 3 h; 100 = double the neutral-control signal | actives 0.096% (n = 320,000) | activation, % at 12.5 µM;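 active = mean replicate activation of at least 60% and every replicate at or above 60%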;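 also: 0% = median plate neutral-control signal and 100% = twice that signal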
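system = CHO ldlA[mSR-BI] cells, LDL receptor-null, SR-BI overexpressing | medium = Ham's F12 with 0.5% BSA, HEPES 25 mM, pH 7.4 | probe or stimulus = DiI-HDL 10 µg/mL | compound dosing = single-point compound dose | incubation = compound exposure 3 h, 37 °C | technique = DiI fluorescence, bottom read | read-out = cell-associated DiI fluorescence as measure of HDL uptake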
GAA850 FXN act – increases GAA850 frataxin promoter reporter activity. actives 0.56% (n = 360,000). activation, % at 6 µM. HEK293 lucGAA850 FXN promoter luciferase reporter, 24 h; percent of 10 µM SAHA response. AID 540364;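 active = activation above the average of all compounds screened plus 3 SD, cutoff fixed separately per campaign, cut at about 7.5% in these data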;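 also: 0% = DMSO wells and 100% = 10 µM SAHA wells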
HIF activator – HIF pathway transcriptional activation | U2OS HRE-luciferase reporter, luminescence; normalized: DMSO 0%, desferrioxamine 100% | activation, % at 7.5 µM (by protocol) | actives 0.32% (n = 300,000) | AID 1910;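 active = mean activation of at least 10% of the iron chelator positive control signal, with at least half of replicates also reaching 10%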
ABCB6 inh MLPCN – inhibitors of human ABC transporter ABCB6. Q9NP58. K562-ABCB6 porphyrin accumulation, flow cytometry, 1 h; active compounds read low. fluorescence ratio to DMSO, % at 10 µM. actives 0.19% (n = 360,000). AID 602162;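 active = fluorescence ratio to DMSO below 75%, the collection mean minus 3 SD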;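 also: signal is porphyrin accumulated inside mitochondria; 100% equals median channel fluorescence of DMSO control wells; lower ratio means ABCB6 inhibition with less porphyrin fluorescence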
SR-BI DiI inh – mouse SR-BI HDL lipid transfer inhibition; Q61009; ldlA[mSR-BI] CHO cells, DiI-HDL uptake fluorescence, 3 h; inhibition, % at 12.5 µM; actives 0.96% (n = 320,000);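 active = mean replicate inhibition of at least 70% and a set share of replicates each scoring 70 or more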;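 also: 0% = median of neutral control wells and 100% = median of positive control wells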
Target sequence (Q61009 whole entry, looked up): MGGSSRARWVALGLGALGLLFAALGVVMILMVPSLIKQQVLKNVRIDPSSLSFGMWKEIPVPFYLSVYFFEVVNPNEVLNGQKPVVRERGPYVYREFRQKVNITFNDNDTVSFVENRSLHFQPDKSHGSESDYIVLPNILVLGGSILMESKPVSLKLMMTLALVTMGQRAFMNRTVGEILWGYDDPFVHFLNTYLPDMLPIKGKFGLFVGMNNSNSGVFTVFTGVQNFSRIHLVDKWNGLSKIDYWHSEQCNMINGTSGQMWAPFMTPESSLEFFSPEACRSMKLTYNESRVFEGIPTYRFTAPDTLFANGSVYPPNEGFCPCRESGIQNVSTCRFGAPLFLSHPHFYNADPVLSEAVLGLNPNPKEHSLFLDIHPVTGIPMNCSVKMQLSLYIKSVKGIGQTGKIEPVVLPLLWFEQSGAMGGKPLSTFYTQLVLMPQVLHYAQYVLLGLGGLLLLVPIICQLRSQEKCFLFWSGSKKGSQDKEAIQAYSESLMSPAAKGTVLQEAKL
GAA30 counter – GAA30 FXN promoter activation counter-screen; shares compounds with GAA850 FXN act; HEK293 lucGAA30 FXN promoter luciferase, 24 h; DMSO = 0%, 5 µM ipriflavone = 100%; activation, % at 6 µM; actives 66% (n = 1,900);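 active = mean activation above the mean of solvent-only control wells plus 3 SD, cut at about 22% in these data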;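 also: counterscreen of GAA850 promoter hits where activity marks nonselective or luminescence artifacts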
FXN GAA850 conf – confirmation of GAA850 frataxin (FXN) promoter activators. shares compounds with GAA850 FXN act. HEK293 lucGAA850 FXN promoter luciferase reporter, 24 h; 100% = activation by SAHA. activation, % at 6 µM. actives 86% (n = 1,900). AID 588351;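 active = mean activation above a set limit taken from the primary screen, cut at about 8% in these data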;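 also: 0% = DMSO wells and 100% = 10 µM SAHA wells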
* hit, by the source's call.

COc1ccnc(Oc2ccc3ccccc3c2)c1C#N was read as AHR activator 4, SR-BI DiI-HDL act -26, GAA850 FXN act 8.2*, HIF activator 1, ABCB6 inh MLPCN 100, SR-BI DiI inh 26, GAA30 counter 82* and FXN GAA850 conf 25*.
For Cc1cc(C)c([N+](=O)[O-])cc1NC(=O)CCSc1ccccc1Cl the results were AHR activator -2, SR-BI DiI-HDL act -38, GAA850 FXN act 1, HIF activator 0, ABCB6 inh MLPCN 572 and SR-BI DiI inh 38.
For CCn1cc(C(=O)N[C@H](C(=O)NC(C)(C)CO)C(C)C)c(=O)c2cc3c(cc21)OCO3 the results were AHR activator 2, SR-BI DiI-HDL act 10, GAA850 FXN act 1, HIF activator -2, ABCB6 inh MLPCN 102 and SR-BI DiI inh -10.
Screening Cc1ccc(NC(=O)NC2CCCCCCC2)cc1C returned SR-BI DiI-HDL act -13, GAA850 FXN act 9.7*, ABCB6 inh MLPCN 102, SR-BI DiI inh 13, GAA30 counter 93* and FXN GAA850 conf 36*.
For Cn1c(=O)c2c(ncn2CC(=O)OCC(=O)NCCc2ccccc2)n(C)c1=O the results were SR-BI DiI-HDL act -6, GAA850 FXN act 1, ABCB6 inh MLPCN 97 and SR-BI DiI inh 6.
Screening N=C1C(=O)OCC1c1ccccc1NC(=O)CN1CCOCC1 (centres undefined) returned AHR activator 3, SR-BI DiI-HDL act 29, GAA850 FXN act -1, HIF activator 0, ABCB6 inh MLPCN 90 and SR-BI DiI inh -29.
Screening Cc1ccc(/C=C/C(=O)NC2CCCCCCC2)o1 returned AHR activator 7, SR-BI DiI-HDL act -2, GAA850 FXN act 11*, HIF activator -9, ABCB6 inh MLPCN 96, SR-BI DiI inh 2, GAA30 counter 99* and FXN GAA850 conf 49*.
Screening COc1ccccc1-c1ccc2c(c1)C(C)(Cc1cccc(C#N)c1)C(=O)N2 (centres undefined) returned GAA850 FXN act 11*, ABCB6 inh MLPCN 97, GAA30 counter 10 and FXN GAA850 conf 8.1*.
For Cc1ccc(-c2csc(NC(=O)c3cccc(N4C(=O)CCC4=O)c3)n2)o1 the results were AHR activator 38, SR-BI DiI-HDL act -62, GAA850 FXN act 3, HIF activator 0, ABCB6 inh MLPCN 91 and SR-BI DiI inh 64.
CCC(=O)c1ccc2c(c1)OCCO2 was read as AHR activator -2, SR-BI DiI-HDL act 1, GAA850 FXN act 0, HIF activator 0, ABCB6 inh MLPCN 102 and SR-BI DiI inh -1.
Screening Cn1nc(N)c2ncc(-c3ccc(Cl)cc3)nc21 returned GAA850 FXN act 9.7*, ABCB6 inh MLPCN 107, GAA30 counter 99* and FXN GAA850 conf 30*.
`CC(C)COc1ccc(C(=O)N(CC(=O)Nc2ccccc2C(F)(F)F)Cc2ccco2)cc1` gave AHR activator 6, SR-BI DiI-HDL act -7, GAA850 FXN act 3, HIF activator -1, ABCB6 inh MLPCN 97 and SR-BI DiI inh 7.
For COc1cc(-c2nc(-c3ccc4c(c3)-c3ccccc3S4(=O)=O)c(-c3ccccc3)[nH]2)cc(OC)c1O the results were AHR activator 8, SR-BI DiI-HDL act 12, GAA850 FXN act -4, HIF activator 0, ABCB6 inh MLPCN 91 and SR-BI DiI inh -12.
CN(C)c1ccc(C(=S)NC2CCCCC2)cc1 was read as AHR activator 9, SR-BI DiI-HDL act -11, GAA850 FXN act 6, HIF activator 2, ABCB6 inh MLPCN 91 and SR-BI DiI inh 11.
COc1ccc(C(=O)ON=C(C)c2nccs2)cc1 was read as GAA850 FXN act 1 and ABCB6 inh MLPCN 97.
For CCOc1ccccc1NS(=O)(=O)c1cccc2nsnc12 the results were AHR activator 1, SR-BI DiI-HDL act 17, GAA850 FXN act 1, HIF activator -1, ABCB6 inh MLPCN 91 and SR-BI DiI inh -17.
For COC(=O)[C@]1(C)N[C@H](CN(C)C(=O)Nc2ccc(C)cc2)[C@@H]2C(=O)N(Cc3ccccc3)C(=O)[C@@H]21 the results were AHR activator -2, SR-BI DiI-HDL act -1, GAA850 FXN act 12*, ABCB6 inh MLPCN 99, SR-BI DiI inh 1, GAA30 counter 25* and FXN GAA850 conf 7.
For CS(=O)(=O)c1ncc(Cl)c(C(=O)Nc2ccc(OC(F)F)cc2)n1 the results were AHR activator 12, SR-BI DiI-HDL act 3, GAA850 FXN act 68*, HIF activator -2, ABCB6 inh MLPCN 85, SR-BI DiI inh -3, GAA30 counter -76 and FXN GAA850 conf -19.
For CC(C)(C)c1ccc(C(=O)OCC(=O)Nc2cccc(S(=O)(=O)NC3=NCCC3)c2)cc1 the results were GAA850 FXN act 0 and ABCB6 inh MLPCN 98.
Screening O=C(N/N=C/c1ccccn1)c1cc(C2CC2)[nH]n1 returned AHR activator 16, SR-BI DiI-HDL act 13, GAA850 FXN act 7.6*, HIF activator 4, ABCB6 inh MLPCN 133, SR-BI DiI inh -13, GAA30 counter 106* and FXN GAA850 conf 38*.
For CCNc1nc(N)nc(-c2cc(Cl)ccc2O)n1 the results were AHR activator 28, SR-BI DiI-HDL act -13, GAA850 FXN act 17*, HIF activator 5, ABCB6 inh MLPCN 100, SR-BI DiI inh 13, GAA30 counter 151* and FXN GAA850 conf 93*.
For COc1cccc(C2=NOC(C(=O)N3CCN(c4ccccc4)CC3)C2)c1OC (centres undefined) the results were AHR activator -2, SR-BI DiI-HDL act -53, GAA850 FXN act 0, HIF activator 0, ABCB6 inh MLPCN 100 and SR-BI DiI inh 53.
Screening CC1Cc2ccccc2N1Cc1cc(=O)c(OCC(=O)Nc2ccccc2)co1 (centres undefined) returned AHR activator 4, SR-BI DiI-HDL act -3, GAA850 FXN act 0, HIF activator 0, ABCB6 inh MLPCN 98 and SR-BI DiI inh 3.
For C/C(=N\N=C\c1ccccc1F)c1nnn(-c2nonc2N)c1C the results were AHR activator 4, SR-BI DiI-HDL act -11, GAA850 FXN act 10*, HIF activator 2, ABCB6 inh MLPCN 99, SR-BI DiI inh 11, GAA30 counter 88* and FXN GAA850 conf 31*.
